Here are results for 44 compounds from ChEMBL document CHEMBL1140213, “Synthesis and structure-activity relationship studies of 2-(N-substituted)-aminobenzimidazoles as potent negative gating modulators ofsmall conductance Ca2+-activated K+ channels” (J Med Chem, 2008).

For assay [1], the target named is Small conductance calcium-activated potassium channel protein 3 (Rattus norvegicus, UniProt P70605). As to the kind of experiment: (§1) Inhibition of Wistar rat recombinant SK3 channel expressed in HEK293 cells by whole cell patch clamp technique. Format: cell-based. In outline:
(§2)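 Whole-cell patch clamp on HEK293 cells stably expressing rat SK3. Extracellular solution contains 4 mM K+. Pipette Ca2+ is buffered at 400 nM. Kd comes from single-concentration kinetics experiments (n = independent experiments), reported as mean ± SEM.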
A general note: The patch-clamp technique gives a direct electrical read-out from membranes.

For assay [2], the target named is Small conductance calcium-activated potassium channel protein 3 (Rattus norvegicus) (UniProt P70605). The description is as §1. In kind it is cell-based. In outline: as §2
In assay [3] the target is T1, Small conductance calcium-activated potassium channel protein 3 (Homo sapiens, UniProt Q9UGI6). Description: Inhibition of wild type human SK3 channel expressed in HEK293 cells assessed as Ca2+ sensitivity by inside-out patch clamp technique. In kind it is cell-based. An outline of the steps:
(§3)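 Inside-out patches from HEK293 cells transiently transfected (lipofectamine) with hSK3 or hSK3(Q493A;D495A), recorded 2-4 days after transfection. Patches are exposed to a series of Ca2+-buffered solutions. Currents are normalized to the current induced by 10 µM Ca2+, and Hill fits give EC50(Ca2+) and nH. Mean ± SEM.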

The target of assay [4] is T1, Small conductance calcium-activated potassium channel protein 3. As to the kind of experiment: Inhibition of human SK3 channel expressed in HEK293 cells assessed as Ca2+ induced current after drug wash out by whole cell patch clamp technique in presence of bicuculline methobromide. Format: cell-based. In outline: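 Whole-cell SK3 current is measured every 5 s at 0 mV from voltage ramps (-120 to +30 mV). Pipette Ca2+ is buffered at 400 nM. Inhibition is followed to steady state (about 5 min) and then washed out. Bicuculline methobromide (100 µM) is applied for 20 s during the wash. Kd is fitted from the kinetics.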

Assay [5] concerns the target Small conductance calcium-activated potassium channel protein 2 (Homo sapiens, UniProt Q9H2S1). As to the kind of experiment: Inhibition of human SK2 channel by inside-out patch clamp technique.
Assay [6] concerns the target Small conductance calcium-activated potassium channel protein 1 (Homo sapiens, UniProt Q92952). Description: Inhibition of human SK1 channel by inside-out patch clamp technique.
The target of assay [7] is T1, Small conductance calcium-activated potassium channel protein 3. Description: Inhibition of human SK3 channel by inside-out patch clamp technique.
The target is the same in assay [8]. As to the kind of experiment: Inhibition of wild type human SK3 channel expressed in HEK293 cells. In kind it is cell-based.
Assay [9] can be described thus: Inhibition of human SK3 channel Q493A;D495A mutant expressed in HEK293 cells assessed as Ca2+ sensitivity by inside-out patch clamp technique. Format: cell-based. An outline of the steps:
as §3

For assay [10], the target named is T1, Small conductance calcium-activated potassium channel protein 3. As to the kind of experiment: Inhibition of wild type human SK3 channel expressed in HEK293 cells at 300 nM by whole cell assay. Format: cell-based.
Assay [11] in a line: Inhibition of human SK3 channel Q493A;D495A mutant expressed in HEK293 cells. In kind it is cell-based.
Another assay concerns HEK293. As to the kind of experiment: Inhibition of human SK3 channel Q493A;D495A mutant expressed in HEK293 cells at 300 nM by whole cell assay. Format: cell-based.

Active and inactive are the calls of the source. No cut-off for these calls is given here.

Chain of Small conductance calcium-activated potassium channel protein 3 (Rattus norvegicus, UniProt P70605) (P70605 whole entry): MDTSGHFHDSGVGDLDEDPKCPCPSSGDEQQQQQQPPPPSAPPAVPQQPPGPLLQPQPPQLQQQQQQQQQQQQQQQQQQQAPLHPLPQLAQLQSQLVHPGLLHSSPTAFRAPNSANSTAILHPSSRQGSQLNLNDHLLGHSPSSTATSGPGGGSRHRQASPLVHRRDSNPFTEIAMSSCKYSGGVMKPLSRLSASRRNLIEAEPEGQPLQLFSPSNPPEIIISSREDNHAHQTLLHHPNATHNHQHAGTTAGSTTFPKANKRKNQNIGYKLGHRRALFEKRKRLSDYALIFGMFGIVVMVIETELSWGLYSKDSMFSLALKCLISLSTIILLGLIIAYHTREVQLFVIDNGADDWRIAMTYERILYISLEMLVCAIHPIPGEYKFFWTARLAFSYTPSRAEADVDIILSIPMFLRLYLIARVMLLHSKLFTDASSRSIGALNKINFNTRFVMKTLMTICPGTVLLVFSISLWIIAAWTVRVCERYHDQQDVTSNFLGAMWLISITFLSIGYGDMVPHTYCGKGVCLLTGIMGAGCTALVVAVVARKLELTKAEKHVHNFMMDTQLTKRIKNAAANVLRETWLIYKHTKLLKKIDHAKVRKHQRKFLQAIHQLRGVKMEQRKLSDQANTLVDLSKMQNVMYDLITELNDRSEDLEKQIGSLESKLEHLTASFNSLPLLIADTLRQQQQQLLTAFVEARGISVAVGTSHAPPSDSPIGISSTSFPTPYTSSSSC
Chain of Small conductance calcium-activated potassium channel protein 3 (Rattus norvegicus) (P70605 whole entry): as above
T1 sequence (Q9UGI6 whole entry): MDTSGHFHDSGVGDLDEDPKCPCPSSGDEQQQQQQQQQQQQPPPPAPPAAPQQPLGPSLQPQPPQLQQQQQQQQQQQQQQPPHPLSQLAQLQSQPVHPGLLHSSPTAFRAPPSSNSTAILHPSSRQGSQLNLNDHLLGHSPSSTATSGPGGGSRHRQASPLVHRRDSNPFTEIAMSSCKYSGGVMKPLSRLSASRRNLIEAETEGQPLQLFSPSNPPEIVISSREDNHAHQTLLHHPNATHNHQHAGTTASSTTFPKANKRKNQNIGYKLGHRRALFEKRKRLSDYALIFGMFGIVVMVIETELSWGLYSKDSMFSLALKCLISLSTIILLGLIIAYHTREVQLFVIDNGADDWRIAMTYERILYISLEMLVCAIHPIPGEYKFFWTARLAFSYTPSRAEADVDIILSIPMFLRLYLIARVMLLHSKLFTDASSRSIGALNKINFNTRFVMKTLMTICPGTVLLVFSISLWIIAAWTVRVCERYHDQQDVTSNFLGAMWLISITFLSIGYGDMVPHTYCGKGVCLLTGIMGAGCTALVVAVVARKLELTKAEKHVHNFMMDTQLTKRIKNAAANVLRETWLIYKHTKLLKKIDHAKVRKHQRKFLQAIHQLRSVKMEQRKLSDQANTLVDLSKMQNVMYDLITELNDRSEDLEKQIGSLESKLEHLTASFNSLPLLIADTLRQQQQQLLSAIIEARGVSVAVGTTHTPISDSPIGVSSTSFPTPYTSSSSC
Chain of Small conductance calcium-activated potassium channel protein 1 (Q92952 whole entry): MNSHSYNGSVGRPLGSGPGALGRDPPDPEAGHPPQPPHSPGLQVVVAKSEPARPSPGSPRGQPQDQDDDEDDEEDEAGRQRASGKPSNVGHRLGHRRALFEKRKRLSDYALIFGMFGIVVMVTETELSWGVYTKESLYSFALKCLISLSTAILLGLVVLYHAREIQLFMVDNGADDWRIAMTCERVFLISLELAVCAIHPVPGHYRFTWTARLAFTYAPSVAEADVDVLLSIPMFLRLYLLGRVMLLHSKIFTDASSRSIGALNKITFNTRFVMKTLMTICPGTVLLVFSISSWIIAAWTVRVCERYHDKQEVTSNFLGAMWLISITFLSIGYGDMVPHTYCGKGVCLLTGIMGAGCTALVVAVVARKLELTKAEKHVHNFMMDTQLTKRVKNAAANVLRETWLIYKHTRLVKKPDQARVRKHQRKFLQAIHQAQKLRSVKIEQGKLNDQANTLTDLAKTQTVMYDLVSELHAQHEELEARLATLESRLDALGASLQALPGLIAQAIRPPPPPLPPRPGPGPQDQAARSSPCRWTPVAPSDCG
Chain of Small conductance calcium-activated potassium channel protein 2 (Q9H2S1 whole entry): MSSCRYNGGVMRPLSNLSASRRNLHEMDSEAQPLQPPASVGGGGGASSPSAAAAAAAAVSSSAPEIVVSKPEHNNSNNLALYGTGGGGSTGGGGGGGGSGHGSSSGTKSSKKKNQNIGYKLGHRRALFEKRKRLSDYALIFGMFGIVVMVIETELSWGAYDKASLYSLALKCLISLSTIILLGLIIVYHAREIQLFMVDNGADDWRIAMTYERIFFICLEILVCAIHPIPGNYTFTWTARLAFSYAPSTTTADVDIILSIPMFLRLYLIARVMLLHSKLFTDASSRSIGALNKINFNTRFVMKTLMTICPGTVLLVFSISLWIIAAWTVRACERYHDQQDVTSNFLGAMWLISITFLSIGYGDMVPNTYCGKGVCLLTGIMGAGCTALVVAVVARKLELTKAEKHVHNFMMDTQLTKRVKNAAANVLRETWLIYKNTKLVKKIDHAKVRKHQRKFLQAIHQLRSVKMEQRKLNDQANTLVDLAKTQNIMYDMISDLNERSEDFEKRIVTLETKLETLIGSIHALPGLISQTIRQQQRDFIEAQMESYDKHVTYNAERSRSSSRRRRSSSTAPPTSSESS

For orientation: Kd means the constant that tells how readily two partners part at equilibrium. Turning to `c1ccc(C2CCCCN2c2nc3ccccc3[nH]2)cc1` (stereo not given), in [1], the equilibrium dissociation constant (Kd) was found to be 750 nM.

With `CCn1c(=O)[nH]c2ccccc21`, in [2], the result was Active.

As for `COc1cc2c3cc1Oc1cc(ccc1O)C[C@@H]1c4c(cc(OC)c(O)c4Oc4ccc(cc4)C[C@@H]3N(C)CC2)CC[N+]1(C)C`, the Kd in [1] amounted to 16000 nM.

For `Clc1cccc2c1C(Nc1nc3ccccc3[nH]1)CCC2` (stereo not given), the Kd in [1] is 27 nM.

Consider `Clc1ccc2c(c1)CCCC2Nc1nc2ccccc2[nH]1` (stereo not given), for which, in [1], the Kd worked out at 120 nM.

As for `c1ccc2c(c1)CCCC2Nc1nc2ccccc2[nH]1` (stereo not given), in assay [1], the Kd came to 130 nM.

On to `CC(=O)O[C@H]1C[C@@H]2CC[C@@H]3[C@H](CC[C@@]4(C)[C@H]3CC[C@H]([N+]3(C)CCCCC3)[C@@H]4OC(C)=O)[C@@]2(C)C[C@@H]1[N+]1(C)CCCCC1` [PENUCURONIUM], for which the Kd in [1] came out at 21000 nM.

Take `c1ccc2c(c1)CC(Nc1nc3ccccc3[nH]1)C2`: the Kd in assay [1] is 1700 nM.

In the case of `c1ccc(CCc2nc3ccccc3[nH]2)cc1`, in [1], the dissociation constant (Kd) was greater than 10000 nM.

In the case of `COc1ccc(C[C@H]2c3cc(OC)c(OC)cc3CC[N+]2(C)C)cc1OC` [LAUDANOSINE METHIODIDE], in [1], the Kd amounted to 2600 nM.

Take `Clc1cccc2c1CCCC2Nc1nc2ccccc2[nH]1` (stereo not given): in [1], the Kd amounted to 44 nM.

With `c1ccc2[nH]c(NC3CCCc4ccncc43)nc2c1` (stereo not given), the dissociation constant Kd in [1] is 6500 nM.

Turning to `O=C1Nc2c(ccc(Cl)c2Cl)/C1=N\O`, in [2], the result was Active.

Take `Cc1cc(N)c2ccccc2[n+]1CCCCCCCCCC[n+]1c(C)cc(N)c2ccccc21` [DEQUALINIUM CHLORIDE]: in [1], the Kd stood at 180 nM.

Regarding `c1ccc2c(c1)CCC2Nc1nc2ccccc2[nH]1` (stereo not given), the Kd in assay [1] is 790 nM.

For the compound `COc1ccc2c(c1)C(Nc1nc3ccccc3[nH]1)CCC2` (stereo not given), the Kd in assay [1] is 61 nM.

In general, EC50 refers to the concentration giving half of the maximal effect. With `Clc1cc2c(cc1Cl)C(Nc1nc3ccccc3[nH]1)CCC2` (stereo not given), the Kd in assay [1] was 9.1 nM; in assay [4], 7.8 nM; in assay [5], 47 nM; in assay [6], 54 nM; in assay [7] it was 60 nM. For the same compound, the EC50 in assay [3] is 1810 nM.

For `Clc1ccc(CNc2nc3ccccc3[nH]2)cc1Cl`, the Kd in assay [1] is 200 nM.

For the compound `c1ccc2c(c1)c1cc[n+]2CCCCC[n+]2ccc(c3ccccc32)NCCCCCN1`, the Kd in assay [1] was 0.43 nM.

By IC50 is commonly meant the midpoint of a concentration-inhibition curve. Regarding `C[N+]1(C)CCc2cc3c(cc2[C@H]1[C@@H]1OC(=O)c2c1ccc1c2OCO1)OCO3`, the IC50 in [1] was 7 µM.

The term inhibition denotes how much of the control response was suppressed. Regarding `c1ccc2c(c1)CCC[C@H]2Nc1nc2ccccc2[nH]1`, the dissociation constant Kd in assay [8] was 100 nM; in assay [1] it was 77 nM; in assay [11], 430 nM. Besides, the half-maximal effective concentration (EC50) in assay [3] turned out to be 400 nM; in assay [9] it was 440 nM. In addition, the inhibition in [10] stood at 75%; with HEK293, 45%.

Take `Clc1ccc(CNc2nc3ccccc3[nH]2)cc1`: the Kd in [1] was found to be 640 nM.

In the case of `COc1ccc(CC2c3cc(OC)c(OC)cc3CC[N+]2(C)CCC(=O)OCCCCCOC(=O)CC[N+]2(C)CCc3cc(OC)c(OC)cc3C2Cc2ccc(OC)c(OC)c2)cc1OC` (stereo not given) [ATRACURIUM], the Kd in assay [1] amounted to 6400 nM.

Consider `Cc1ccc2c(c1)C(Nc1nc3ccccc3[nH]1)CCC2` (stereo not given), for which the Kd in assay [1] turned out to be 20 nM.

As for `c1ccc(C2CCCN2c2nc3ccccc3[nH]2)cc1` (stereo not given), the dissociation constant Kd in assay [1] was 1600 nM.

Take `Fc1ccc2c(c1)C(Nc1nc3ccccc3[nH]1)CCC2` (stereo not given): the Kd in assay [1] worked out at 34 nM.

As for `Cc1cc(NC2CCCCC2)nc(-n2nc(C)cc2C)n1`, the outcome in [2] was Active.

Consider `c1ccc2c(c1)CCCCC2Nc1nc2ccccc2[nH]1` (stereo not given), for which, in assay [1], the Kd is 590 nM.

In the case of `c1cc2cc(c1)C[n+]1ccc(c3ccccc31)NCc1ccc(cc1)CNc1cc[n+](c3ccccc13)C2`, the Kd in [1] was determined as 2.7 nM.

Take `c1ccc2c(c1)OCCC2Nc1nc2ccccc2[nH]1` (stereo not given): the Kd in assay [1] was greater than 10000 nM.

`O=C(Nc1nc2ccccc2[nH]1)c1ccc(Cl)cc1`: in [1], the Kd is greater than 10000 nM.

`c1ccc2c(c1)CCN(c1nc3ccccc3[nH]1)C2`: in assay [1], the Kd was 14000 nM.

In the case of `c1ccc(CNc2nc3ccccc3[nH]2)cc1`, the Kd in assay [1] worked out at 2700 nM.

With `Brc1ccc2c(c1)C(Nc1nc3ccccc3[nH]1)CCC2` (stereo not given), in assay [1], the Kd is 11 nM.

As to `CC1CCC(Nc2nc3ccccc3[nH]2)c2ccccc21` (stereo not given), the Kd in assay [1] came out at 32 nM.

As for `c1ccc(-c2ccc3c(c2)C(Nc2nc4ccccc4[nH]2)CCC3)cc1` (stereo not given), the Kd in assay [1] came out at 600 nM.

On to `c1ccc2c3c(ccc2c1)CCCC3Nc1nc2ccccc2[nH]1` (stereo not given), for which the Kd in assay [1] turned out to be 31 nM.

On to `c1ccc2c(c1)CCC[C@@H]2Nc1nc2ccccc2[nH]1`, for which the Kd in [1] stood at 450 nM.

Take `Cc1cc(C)c2c(c1)C(Nc1nc3ccccc3[nH]1)CCC2` (stereo not given): the dissociation constant (Kd) in assay [1] turned out to be 33 nM.

Regarding `c1ccc2c(c1)CCC(Nc1nc3ccccc3[nH]1)C2` (stereo not given), the Kd in assay [1] was 2000 nM.

Turning to `c1ccc2[nH]c(NC3CCCc4sccc43)nc2c1` (stereo not given), the Kd in [1] worked out at 540 nM.

`Clc1ccc2c(c1)C(Nc1nc3ccccc3[nH]1)CCC2` (stereo not given): the Kd in assay [1] was determined as 17 nM.

Take `c1ccc2c(c1)SCCC2Nc1nc2ccccc2[nH]1` (stereo not given): the Kd in assay [1] was found to be 130 nM.

On to `CC1CCc2ccccc2C1Nc1nc2ccccc2[nH]1` (stereo not given), for which the Kd in [1] turned out to be 170 nM.
